Assay results taken from publication PMC9148379 (Alzheimer's & Dementia, 2021).
Read-outs that look alike come from different tables or passages of the source.

Tests used:
[1] = cited from earlier work
[2] = Experiment 8: aliquot freeze-thawing; type: in vitro ADME, human; details: EDTA plasma; for impact of sample freeze–thawing (up to four cycles) on values: six Aβ assays
How it was run: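 Human EDTA plasma subjected to repeated freeze–thaw was compared with reference aliquots (centrifuged 1800 × g at room temperature after 30 min standing at room temperature, aliquoted immediately, stored at −80°C). Each value was normalized to its reference as %recovery, and the group median per condition was taken. A median change >10% was deemed relevant. GFAP was measured with the pre-commercial Simoa Neurology 4-Plex E kit.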

[3] = cited from earlier work; for time from which levels in whole blood at RT started declining: different assays than used in this study
[4] = Experiment 7: two-week intermediate storage in the fridge; type: in vitro ADME, human; details: EDTA plasma, 2 weeks at −20°C before −80°C; six Aβ assays
[5] = cited from earlier work; remark: listed apart in the source
[6] = type: in vitro ADME, human; details: EDTA whole blood, Simoa N3PA

Row | Substance | time from which levels in separated plasma decline at RT [1] [h] | impact of sample freeze–thawing (up to four cycles) on values [2] | time from which levels in whole blood at RT started declining ([3]; ref 33) [h] | time from which levels in whole blood at RT started declining ([3]; ref 36) [h] | decrease of values after two‐week intermittent storage at −20°C [4] | plasma levels at freeze–thaw cycle 4 [5] | median recovery after four additional freeze–thaw cycles, other biomarkers ([2]; GFAP by Simoa N4PE) [%] | change at the second freeze–thaw cycle ([2]; Simoa N4PE) | time for which t‐tau was stable prior to centrifugation ([3]; other t‐tau assays) | median recovery, tubes held at RT for 3 hours pending centrifugation ([6]; 3 hours) [%] | median recovery, tubes held at RT for 24 hours pending centrifugation ([6]; 24 hours) [%]
1 | Aβ40: endogenous amyloid beta 40 peptide measured in blood as Alzheimer's disease biomarker | 8 | did not impact | 1 | 48 | did not | – | – | – | – | – | –
2 | Aβ42: endogenous amyloid beta 42 peptide measured in blood as Alzheimer's disease biomarker | 6 | did not impact | 1 | 6 | did not | – | – | – | – | – | –
3 | glial fibrillary acidic protein [GFAP] | – | – | – | – | – | remained stable | 113 | no change | – | – | –
4 | total tau [t‐tau] | – | – | – | – | – | – | – | – | up to 6 hours | 83 | 49
